Compound activity deposited in PubChem BioAssay by several laboratories.
TLR9-MyD88 inh = inhibitors of TLR9-MyD88 association in cells, primary screen, cell-based, CHO, BLA complementation, fluorescence | Toll-like receptor 9 (Homo sapiens) + Myeloid differentiation primary response protein … | CCF4 FRET ratio | inhibition, % at 4.98 µM | actives 0.21% (n = 340,000) | AID 504734, 2011;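 active = inhibition above the mean over all tested compounds plus 3 SD, cut at about 21% in these data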;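 also: 0% = DMSO only wells and 100% = clavulanate BLA inhibitor control wells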
MC4R antag cAMP = MC4R antagonists of cAMP signaling, primary screen, cell-based, TR-FRET, antagonist arm of biased-ligand search | Melanocortin receptor 4 (Homo sapiens), P32245 | MC4R-expressing cells, MTII-stimulated cAMP, LANCE TR-FRET | inhibition, % at 6.5 µM | actives 0.48% (n = 360,000) | AID 540295, 2011;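 active = inhibition above its plate's cutoff, the mean of tested wells on that plate plus 3 SD, cut at about 29% in these data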;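 also: 0% = Melanotan II alone and 100% = Melanotan II plus saturating MCL0020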
Target sequence (P32245 whole entry, looked up): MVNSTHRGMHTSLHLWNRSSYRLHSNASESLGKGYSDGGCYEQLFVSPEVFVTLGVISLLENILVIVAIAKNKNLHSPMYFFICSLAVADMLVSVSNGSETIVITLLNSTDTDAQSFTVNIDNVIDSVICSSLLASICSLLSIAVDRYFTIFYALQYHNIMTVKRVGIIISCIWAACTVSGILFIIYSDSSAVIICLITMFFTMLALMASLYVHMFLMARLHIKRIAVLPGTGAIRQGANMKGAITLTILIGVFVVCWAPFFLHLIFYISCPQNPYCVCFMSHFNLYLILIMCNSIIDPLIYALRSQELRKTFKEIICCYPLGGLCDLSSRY
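system = U2OS cells with stable human MC4R expression | also added = Melanotan II challenge after compound preincubation | dosing = one concentration, 6.5 µM nominal | incubation = compound 30 min, challenge 1 h, detection 1 h | measured by = TR-FRET with Eu-cAMP and labeled anti-cAMP, 671 nm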
MC4R ag barr = MC4R agonists recruiting beta-arrestin, primary screen, cell-based, luminescence, agonist arm of biased-ligand search; AID 540308, 2011; U2OS MC4R beta-arrestin complementation; percent of melanotan II response, DMSO zero; Melanocortin receptor 4 (Homo sapiens), P32245; activation, % at 8.9 µM; actives 0.98% (n = 360,000);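 active = activation above a per-plate cutoff, the mean activation of sample wells on that plate plus 3 SD, cut at about 8% in these data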
TLR4-MyD88 BLA = inhibitors of TLR4-MyD88 association in cells, primary screen, cell-based, HeLa CL3-4, BLA complementation, FRET ratio; Toll-like receptor 4 (Homo sapiens) + Myeloid differentiation primary response protein …; HeLa CL3-4 TLR4/MyD88 BLA complementation; inhibition, % at 8.4 µM; actives 0.18% (n = 200,000); in the data active = inhibition above about 25%;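 also: 0% = vehicle and 100% = reference inhibitor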
NOD2 RIPK2 PPI = NOD2-RIPK2 binding disruptors in cells, primary screen, fluorescence, CHO cells, BLA complementation | Receptor-interacting serine/threonine-protein kinase 2 (Homo sapiens), O43353 | inhibition, % at 4.98 µM | actives 0.38% (n = 360,000) | CCF4 ratio; in the data active = inhibition above about 21%;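 also: 0% = vehicle only and 100% = reference blocker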
MIN6 prolif = inducers of MIN6 beta-cell proliferation, primary screen, ATP luminescence, uHTS; MIN6 cells proliferation, ATPlite luminescence, 48 h; cells starved in 0.2% serum; 100% = growth in 10% serum; actives 0.29% (n = 330,000); proliferation, % at 10 µM;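 active = compounds whose signal lies at least 3.5 SD above the mean of all wells on their plate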;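 also: 0% = DMSO-treated cells in low-serum medium and 100% = 10% serum control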
* = called active by the depositor; x = no result given. Most compounds without a hit are left out; they make up all but 2.1% or so of the library.

SMILES | TLR9-MyD88 inh | MC4R antag cAMP | MC4R ag barr | TLR4-MyD88 BLA | NOD2 RIPK2 PPI | MIN6 prolif
CS(=O)(=O)c1ccc2nc(NC(=O)c3ccc(NS(=O)(=O)c4ccc(F)c(F)c4)cc3)sc2c1 | -7 | 10 | 0 | x | -14 | 2
Cc1nc2ccc(NC(=O)Cc3ccc4c(c3)OCCO4)cc2s1 | -5 | -7 | 1 | -4 | -15 | 1
O=C(COC(=O)CCc1c[nH]c2ccccc12)Nc1cc([N+](=O)[O-])ccc1Cl | -7 | 5 | 0 | 8 | -5 | -1
CC1=C(C(=O)OCc2ccccc2)C(c2ccc(Cl)cc2)NC(=O)N1CCCC(=O)O (centres undefined) | x | x | x | x | x | 1
CCOC(=O)CSc1c(-c2cccs2)[nH]c2ccccc12 | 0 | 2 | 8.6* | -7 | 3 | 0
CCOc1cc(/C=C2\SC(=O)N=C2N)ccc1O | 1 | -21 | -2 | -2 | -3 | 0.0*
CCc1nnc(NC(=O)CCC(=O)N2CCN(c3cccc(Cl)c3)CC2)s1 | -8 | 13 | -2 | x | 4 | -1
O=C1N=C(N2CCN(c3ccccc3)CC2)S/C1=C\c1cn[nH]c1-c1ccccc1 | -7 | -3 | 8.5* | 2 | -9 | -1
Nc1c(C(=O)NCc2ccc3c(c2)OCO3)nnn1CC(=O)Nc1ccc(Br)cc1 | -13 | 22 | 15* | x | 3 | 1
CC(=O)Nc1ccc(S(=O)(=O)NCCC(=O)Nc2ccc(C)c(F)c2)cc1 | 1 | 2 | 1 | x | 0 | 0
CCN(CCCNC(=O)Cn1ncc2c(=O)oc3ccccc3c21)c1cccc(C)c1 | -1 | 7 | 9.4* | 8 | 3 | -1
CC1CC(C)CN(S(=O)(=O)c2ccc(Cl)cc2)C1 (centres undefined) | -2 | 8 | 9.2* | x | -4 | 1
Cc1cc(-n2c(SCC(=O)NCCC3=CCCCC3)nc3n[nH]c(C)c3c2=N)ccc1Cl | 1 | 10 | 15* | x | -9 | -4
CCCc1cnc(NCCNCC(O)COc2ccc(Cl)c(Cl)c2)nc1 (centres undefined) | -1 | 7 | 8.4* | x | -1 | -4
Cn1cc(Br)c(-c2cccc(NC(=O)CCC(=O)O)c2)n1 | 6 | 6 | 1 | x | -8 | 1
Brc1ccc(Nc2nc(-c3cccnc3)cs2)cc1 | 3 | 6 | 6 | -8 | -2 | -2
CC1CCc2sc3c(c2C1)c(=O)n(CC(=O)O)c(=O)n3Cc1ccc(Cl)cc1 (centres undefined) | 9 | 0 | -1 | x | -5 | -6
Cc1cccc(C)c1NC(=O)C(c1ccccc1)n1c(=O)c(-c2ccccc2)nc2ccccc21 (centres undefined) | x | x | x | x | -13 | x
CSc1c(CC(=O)NCCCO)n(Cc2ccccc2)c2ccccc12 | -5 | 2 | 0 | x | -3 | -1
CC1(C(=O)NS(=O)(=O)c2ccc(Cl)s2)CCN1C(=O)C1(c2ccc(Cl)cc2)CCC1 (centres undefined) | x | 5 | 0 | x | 5 | x
Cc1cc(C)c2nc(-c3ccccn3)cc(C(=O)NCCc3ccc(S(N)(=O)=O)cc3)c2c1 | 1 | -2 | 7 | -10 | -1 | -4
Cc1ccc(NC(=O)c2nc[nH]c2C(=O)NC2CCN(C(=O)OC(C)(C)C)CC2)cc1 | -1 | 7 | 0 | x | -2 | -2
COc1ccc(/C=C/C(=O)NCc2cn(C)nc2C)cc1COc1ccc(Br)cc1 | 2 | 8 | 9.1* | -2 | -1 | -2
Cc1ccc(-n2nc3ccc(NC(=O)c4cccc([N+](=O)[O-])c4C)cc3n2)cc1 | -1 | 26 | 8.9* | 6 | -15 | -1
COc1ccc(/C=C2\SC(=S)N(CCC(=O)Nc3ccc(C(=O)O)cc3)C2=O)cc1 | 10 | 4 | -2 | x | 3 | -4
SMILES | TLR9-MyD88 inh | MC4R antag cAMP | MC4R ag barr | TLR4-MyD88 BLA | NOD2 RIPK2 PPI | MIN6 prolif
COc1ccc(N=C2S/C(=C\c3ccc(N4CCOCC4)o3)C(=O)N2CCc2c[nH]c3ccccc23)cc1 | 0 | 14 | 3 | 4 | 33* | -4
O=C1Nc2ccccc2C1Cc1ccccc1 (centres undefined) | 6 | -8 | -1 | x | 1 | 3
CCOc1ccccc1N1CC(C(=O)NC2CCCCCC2)CC1=O (centres undefined) | 3 | 9 | 0 | x | 3 | 3
COC(=O)c1cccc(NC(=O)Nc2ccc(Cl)cc2Cl)c1 | -2 | 2 | 9.0* | x | -2 | -3
O=C(O)c1ccc(-c2nc(-c3ccc(Cl)c(Cl)c3)cs2)cc1 | -3 | 31* | -2 | -10 | -12 | -6
CCOc1ccc2nc(SCC(=O)c3ccc(O)cc3O)sc2c1 | 4 | -6 | 8.5* | x | -13 | 3
Cc1nc2sc(C(=O)Nc3ccccc3)c(N)c2c(C)c1[N+](=O)[O-] | -13 | -9 | 9.3* | -3 | -8 | -2
Cc1ccc(NC(=O)COC(=O)C2CCN(c3ccc(C(F)(F)F)cn3)CC2)cc1C | 1 | -3 | 4 | x | -3 | -6
O=C(Nc1ccc(Br)cc1F)c1ccc2nsnc2c1 | 8 | 3 | 8.8* | x | -2 | 0
CCOc1ccc(NCc2cc3c(C(C)(C)C)nn(-c4ccccc4)c3[nH]c2=O)cc1 | 9 | 15 | 11* | -2 | 9 | -4
CC(NC(=O)C(=O)NN=C1CCCC1)c1ccccc1 (centres undefined) | -3 | 0 | -2 | -17 | -3 | 2
Cc1cc(C)nc(N2CCCC(C(=O)Nc3cccc(Cl)c3)C2)n1 (centres undefined) | 1 | 20 | 8.4* | x | 6 | 2
Cc1ccc(CNC(=O)CCC(=O)n2ncc3cc(C)ccc32)cc1 | 2 | 5 | 2 | x | -3 | 1
CCn1c(CNC(=O)c2ccco2)nnc1SCC(=O)c1ccc(F)cc1 | 3 | 6 | -1 | x | 7 | -2
CC(=O)c1cccc(N(CC(=O)NC2CCCC2)C(=O)c2csnn2)c1 | 2 | 19 | -1 | x | 2 | -3
Cc1ccc(-n2sc3ccccc3c2=O)cc1S(=O)(=O)N1CCCCC1 | 6 | 53* | -4 | 1 | 18 | -4
COc1ccccc1[C@H]1C(c2cccc(Cl)c2)=NN(c2ccccc2)[C@@H]1CO | 1 | 22 | 5 | x | 37* | x
COc1cccc(-n2nnnc2S(C)(=O)=O)c1 | 22* | 43* | -3 | 7 | 49* | -6
